SR-BI uptake up = SR-BI HDL lipid transfer activation; activation, % at 12.5 µM; CHO ldlA[mSR-BI] cells, DiI-HDL uptake fluorescence, 3 h; 100 = double the neutral-control signal; 320,000 tested, 0.096% active;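 active means mean replicate activation of at least 60% and every replicate at or above 60%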;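 further: 0% = median plate neutral-control signal and 100% = twice that signal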
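Assay system: LDL receptor-deficient CHO ldlA cells overexpressing murine SR-BI / Medium: BSA-supplemented, HEPES-buffered Ham's F12, pH 7.4 / Probe or stimulus: DiI-labelled HDL at 10 µg/mL final / Timing: compound with DiI-HDL co-incubation, 3 h at 37 °C / Technique: bottom-read cell fluorescence after medium removal, ex 550/em 595 nm / Measure: HDL uptake via cellular fluorescence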
SR-BI DiI inh = blocks mouse SR-BI lipid uptake from DiI-HDL; Q61009; AID 488896; ldlA[mSR-BI] CHO cells, DiI-HDL uptake fluorescence, 3 h; 320,000 tested, 0.96% active; inhibition, % at 12.5 µM;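 active means mean replicate inhibition of at least 70% and a set share of replicates each scoring 70 or more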;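 further: 0% = median of neutral control wells and 100% = median of positive control wells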
PKA-R2B act = PKA-R2B complex activation. PKA-R2B holoenzyme dissociation, Cy5-IP20 fluorescence polarization; R2B truncated from residue 108, S112A mutant; 0% DMSO only, 100% 113 µM cGMP. activation, % at 11.4 µM. 340,000 tested, 0.079% active. AID 504700;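 active means activation above a cutoff set at the mean over all compounds plus 3 SD, cut at about 18% in these data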;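 further: higher means more holoenzyme dissociation and a rise in polarization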
Target sequence (P31323 whole entry, looked up, other chains not shown, the tested form may be a part): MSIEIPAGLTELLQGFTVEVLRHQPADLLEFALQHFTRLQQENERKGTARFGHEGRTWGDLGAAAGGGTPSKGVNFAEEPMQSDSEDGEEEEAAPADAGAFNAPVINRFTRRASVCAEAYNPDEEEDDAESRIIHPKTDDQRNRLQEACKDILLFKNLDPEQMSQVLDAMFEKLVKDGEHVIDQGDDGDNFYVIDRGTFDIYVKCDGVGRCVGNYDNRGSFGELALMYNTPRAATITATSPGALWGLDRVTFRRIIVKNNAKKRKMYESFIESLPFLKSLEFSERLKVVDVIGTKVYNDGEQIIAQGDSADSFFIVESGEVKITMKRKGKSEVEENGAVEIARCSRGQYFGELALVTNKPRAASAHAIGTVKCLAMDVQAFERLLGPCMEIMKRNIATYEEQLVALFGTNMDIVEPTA
Vif inh = inhibitors of HIV Vif; AID 602346; HEK293T cells, Vif self-association by quenched fluorescence, imaging, 24 h; inhibition, % at 7.49 µM; 340,000 tested, 0.35% active; in the data active means inhibition above about 50%, passing the limit was not always enough
PKA-R1A activ = activates the PKA-R1A holoenzyme complex | PKA-R1A dissociation, Cy5-IP20 fluorescence polarization; scaled: DMSO 0%, 113 µM cGMP 100% | AID 504707 | 340,000 tested, 0.083% active | activation, % at 11.4 µM;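 active means percent activation above the mean of all tested compounds plus 3 SD, cut at about 19% in these data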;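 further: higher means more PKAc released from R1A so a rise in polarization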
Numbers without * were called inactive; x = no result given. The list is not random: actives were taken first. Their share in the collection is about 1.4%.

SMILES	SR-BI uptake up	SR-BI DiI inh	PKA-R2B act	Vif inh	PKA-R1A activ
CC1(C)Cc2c(sc(NC(=O)C(=O)N3CCCCC3)c2C(N)=O)CO1	-6	6	1	-6	5
CCOC(=O)c1sc2nc(N3CCOCC3)c3c(c2c1N)CCC3	-74	74*	-3	1	-3
COc1ccc(NC(=O)CCCSc2ccccc2)cc1	-5	5	3	0	-1
O=C(Nc1nccs1)c1ccc(N2CCOCC2)c([N+](=O)[O-])c1	-26	26	-5	-3	-13
O=C(NC(=S)NNC(=O)c1ccccc1O)c1cccs1	-114	114*	2	16	0
CCOC(=O)c1cc(-c2ccccc2C)nn1Cc1cc(C)no1	18	-18	2	-7	-3
CC(C)C(=O)N1CCCC1(C)C(=O)Nc1ccc(F)cc1 (centres undefined)	x	x	x	7	x
Cc1ccc(C(c2cc(Cl)c3cccnc3c2O)N2CCN(C)CC2)cc1 (centres undefined)	-6	6	3	54*	-14
COc1ccc2c(-c3ccc(SC)cc3)c(-c3ccc(S(C)(=O)=O)cc3)sc2c1	-81	81*	9	1	-2
O=C(CCCN1C(=O)c2cccnc2C1=O)Nc1ccc(Br)cc1	7	-7	-4	59*	-11
c1ccc(-c2nnc(-c3ccccc3)c(-c3c[nH]c4ccccc34)n2)cc1	-76	76*	3	x	-11
COc1ccc(NC(=O)c2[nH]c(C)c(C(C)=O)c2C)cc1Cl	-75	75*	1	0	5
CCOc1ccccc1N1CC(C(=O)NCCC2=CCCCC2)CC1=O (centres undefined)	-63	63	-10	-3	-8
CCOc1cc2[nH]c(=S)n(C3CCN(Cc4ccccc4)CC3)c(=O)c2cc1OCC	-75	75*	7	4	-9
COC(=O)C1=NNC(C(=O)c2ccco2)C1c1ccc(OC)cc1 (centres undefined)	3	-3	5	52*	-6
CCOc1ccc(NC(=O)CN2CCN(CC(=O)c3ccc(OC)c(OC)c3)CC2)cc1	-63	63	-6	2	4
Cc1ccc(NC(=O)c2ccc(NS(=O)(=O)c3cccc4cccnc34)cc2)cc1	-8	8	-1	0	1
Cc1ccc2nc(C(Cl)(Cl)Cl)nc(N/N=C/c3ccc([N+](=O)[O-])cc3)c2c1	-91	91*	-3	-11	-1
Cc1ccccc1OCc1nc(-c2ccc(NC(=O)c3ccc4c(c3)OCO4)cc2)no1	-91	91*	-7	26	-21
CCn1c(C(=O)NCc2cccnc2)cc2sc(Cl)cc21	418*	-418	5	-5	5
C/C(N)=C(/C#N)C(=O)COC(=O)c1ccccc1Oc1ccccc1	8	-8	7	-2	1
COc1ccc2oc(-c3ccc(C)c(NC(=O)c4ccc(N5CCOCC5)c([N+](=O)[O-])c4)c3)nc2c1	-32	32	0	73*	0
COc1ccc(C(=O)NC2CCN(CC(=O)Nc3cccc(C)c3)CC2)cc1OC	-80	80*	1	-14	-12
Cc1cc(S(=O)(=O)Nc2nc(CN3CCOCC3)nc3sc4c(c23)CCC4)cc(C)c1C	5	-5	9	11	10
Cc1ccc(C(=O)N2CCOCC2)cc1[N+](=O)[O-]	0	0	8	0	0
SMILES	SR-BI uptake up	SR-BI DiI inh	PKA-R2B act	Vif inh	PKA-R1A activ
O=C1c2cccc3c([N+](=O)[O-])ccc(c23)C(=O)N1c1ccc(Cl)cn1	12	-12	-1	-2	-5
COc1ccc2[nH]cc(CCNC(=O)/C=C/[C@H]3O[C@@H](n4cnc5c(NC(=O)c6ccccc6)ncnc54)[C@H](O)[C@@H]3O)c2c1	x	x	x	-12	x
COCCNC(=O)C1CCCN(Cc2ccc(C)cc2)CC1 (centres undefined)	x	x	x	-4	x
Cc1ccc2sc(NC(=O)c3cccc(N4C(=O)CCC4=O)c3)nc2c1C	-94	94*	-12	3	-14
Cc1ccc(NC(=O)CCC(=O)NNC(=O)NC2CCCCC2)c(C)c1	15	-15	-10	79*	0
CC1(C)CC(=O)C(/C=N/n2c(C(F)(F)F)nc3ccccc3c2=O)=C(O)C1	-67	67	0	85*	-6
CCCCCCN1C=C/C(=C\C=C(C#N)C#N)c2ccccc21	-76	76*	-6	5	-2
COc1cccc(-c2c(-c3cc(OC)cc(OC)c3)n(C)c3ccc(-c4ccc5cc[nH]c5c4)cc23)c1	-68	68	-13	-9	-10
CN(/N=C\c1ccc(O)c(O)c1)c1nc(-c2ccccc2)cc(-c2ccccc2)n1	-112	112*	-4	21	3
COc1cc(/C=N/N2CCN(C3c4ccccc4-c4ccccc43)CC2)ccc1O	-56	56	-2	-4	-2
OC(c1ccc(F)cc1)c1nc(-c2ccoc2)cs1 (centres undefined)	x	x	x	-5	x
COc1ccc(-c2c(C)nn3c(N4CCN(Cc5ccccc5)CC4)cc(C)nc23)cc1OC	-76	77*	4	-9	-2
CC(=O)c1ccc(S(=O)(=O)N2CCN(S(=O)(=O)c3ccccc3C(F)(F)F)CC2)cc1	9	-9	0	-18	-10
CCn1c(N)c(C(=O)NCc2cccnc2)sc1=S	-2	2	-2	-1	-12
O=C(NCc1ccc(OC(F)(F)F)cc1)c1cccc2c1C(=O)c1ccc(N3CCCC3)cc1S2(=O)=O	-4	4	-3	0	-2
CC1=Nc2ccc3ccccc3c2C1(C)C	-2	2	5	53*	6
COc1ccc(COc2cc(-c3cccc(OC)c3)nc3ccc(NC(=O)c4ccc(N(C)C)cc4)cc23)cc1	-90	90*	-4	x	-1
Cc1ccc(S(=O)(=O)N2CCN(c3ccccc3)CC2)cc1C(N)=O	4	-4	5	-5	0
COCCCNC(=O)c1cc2c(-c3ccc(Cl)cc3)nn(C)c2s1	-77	77*	-6	-9	-2
CSc1cccc(N2CC(C(=O)NCCC3=CCCCC3)CC2=O)c1 (centres undefined)	6	-6	-5	66*	-4
COc1cc2sc(-c3ccc(S(C)(=O)=O)cc3)c(-c3ccc4c(c3)OCO4)c2cc1OC	-83	83*	7	-2	0
COc1ccc(/C=C(/C#N)C(=O)Nc2ccc(C)cc2C)cc1C(=O)O	66*	-66	-5	-1	-2
O=C(c1ccc2c(c1)OCO2)N(CC1CCCO1)C1(C(=O)NC2CCCC2)CCCCC1 (centres undefined)	19	-19	3	69*	-13
O=C(CNCC1(N2CCOCC2)CCCCC1)Nc1ccc(Cl)cc1	8	-8	-3	-4	-10
O=C1C(c2ccccc2)=NCCN1C(c1ccc(F)cc1)c1nc2ccccc2[nH]1 (centres undefined)	x	x	x	6	x
COc1ccc(CNC(=O)COC(=O)c2cc(S(=O)(=O)N3CCOCC3)ccc2O)cc1OC	9	-9	3	51*	3

From PubChem
